Activation data for 1 compound are collected here from PubChem BioAssay AID504412 (Broad Institute, 2011).

Each structure is given as a SMILES string. Calls of active or inactive are those of the source.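 How the source made its calls: active means activation of at least 10% at the 50 µM dose, scaled between neutral and positive controls; inactive means the rest.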

The experiment can be described thus: cytochrome c release from CHL-1 A1-2A-BIM mitochondria, confirmation, orthogonal assay for A1 inhibitor project, biochemical, isolated mitochondria, cytochrome c ELISA, dry powder (AID 504412). The settings on record: stronger effect = higher value. The essentials:
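System: A1-2A-BIM CHL-1 cell mitochondria; times: compound treatment 30 min, 30 °C; medium: trehalose AT buffer, pH 7.7, 80 mM KCl; controls: DMSO low, DMSO with tBid high; technique: cytochrome c ELISA, A450 with 540 nm correction; evaluation: cytochrome c freed from mitochondria into supernatant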
In general terms: An ELISA detects its analyte on a solid surface through an enzyme-linked reagent.

In the case of `Cn1c(=O)c([N+](=O)[O-])c(Cl)c2ccccc21`, the activation is, setting by setting: (at 50 µM) 25.6% (active); (cytochrome c release, at 10 µM) 10.1%.
